This passage reports Relative Vmax and Km results from ChEMBL document CHEMBL1134666, “Design, synthesis, and biological evaluation of novel nucleoside and nucleotide analogues as agents against DNA viruses and/or retroviruses” (J Med Chem, 2001).

SMILES strings stand for the structures. A value given as a limit tells only on which side of the number the result lay.

For test [1], the target named is T1, Adenosine deaminase (Bos taurus) (UniProt P56658).
T1 sequence (whole entry): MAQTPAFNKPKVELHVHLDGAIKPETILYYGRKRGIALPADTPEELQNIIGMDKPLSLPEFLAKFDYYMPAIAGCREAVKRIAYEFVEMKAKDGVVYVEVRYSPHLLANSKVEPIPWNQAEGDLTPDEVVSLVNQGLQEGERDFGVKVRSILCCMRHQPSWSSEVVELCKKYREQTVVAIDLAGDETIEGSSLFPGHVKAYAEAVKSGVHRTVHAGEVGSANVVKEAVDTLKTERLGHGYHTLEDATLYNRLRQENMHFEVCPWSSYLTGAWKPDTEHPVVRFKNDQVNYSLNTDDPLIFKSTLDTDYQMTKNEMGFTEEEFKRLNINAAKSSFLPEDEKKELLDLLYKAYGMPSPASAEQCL
Description: Maximum velocity constant of the rate of deamination was determined against adenosine deaminase. Put shortly: (§1)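 Calf mucosal adenosine deaminase in buffer solution. Reaction velocity measured as µmol/min per mg enzyme across substrate concentrations.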

For the next test, the system named is Vero. Nature of the test: Michaelis rate constant is determined by the Lineweaver and Burk method against Vero cell thymidine kinase. In kind it is functional, cell-based. The conditions noted are these: Chlorocebus sabaeus.
Test [2] concerns the target T1, Adenosine deaminase (Bos taurus). Description: Maximum velocity constant against adenosine deaminase. Put shortly: as §1
Test [3] concerns Thymidine kinase (Herpes simplex virus 1). Nature of the test: Maximum velocity constant of the rate of phosphorylation was determined in the presence of HSV thymidine kinase.
A short description of test [4]: Maximum velocity constant of the rate of phosphorylation was determined against PRPP synthetase.
The nature of test [5]: Michaelis rate constant is determined by the Lineweaver and Burk method against PRPP synthetase. The method, boiled down:
(§2)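 PRPP synthetase (0.04 unit) in 10.0 mM potassium phosphate pH 8.0 with 5.0 mM MgCl2, 2.5 mM PRPP and substrate. Reaction linear; stopped with MeOH after 4 h. Diphosphate products quantified by anion-exchange HPLC.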

Test [6] in a line: Maximum velocity constant of the rate of phosphorylation was determined against PRPP synthetase. The method, boiled down: as §2
Test [7] concerns Thymidine kinase (Herpes simplex virus 1). Nature of the test: Maximum velocity constant of the rate of phosphorylation was determined against HSV thymidine kinase.

As usually defined, the Km is the substrate concentration at which the rate is half of its maximum. For `Nc1ncnc2ncn(COCCO)c12`, the Relative Vmax in test [1] was 1.5. Also, the Km with Vero is above 3 µM.
On to `Nc1ncnc2c1ncn2COCCO`, for which the results for the Relative Vmax in test [2] and in test [3] were 1.5 and below 3, respectively. Moreover, in the test on Vero, the Km is above 3 µM.
Consider `Nc1ncnc2ncn(CCOCP(=O)(O)O)c12`, for which the Relative Vmax in test [4] worked out at 0.013.
Consider `Nc1ncnc2c1ncn2[C@@H]1O[C@H](COP(=O)(O)O)[C@@H](O)[C@H]1O`, for which, in test [5], the Km is 240 µM. In test [6], the Relative Vmax came out at 14.
In turn, `Nc1ncnc2c1ncn2[C@@H]1O[C@H](CO)[C@@H](O)[C@@H]1O` displayed a Relative Vmax in test [1] of 1. Further, in the test with Vero, the Km turned out to be 2.2 µM.
In test [7], `Nc1nc(O)c2c(ncn2COCCO)n1` showed a Relative Vmax of 28.
